Data: ChEMBL document CHEMBL3739334, “Spiroindole Alkaloids and Spiroditerpenoids from Aspergillus duricaulis and Their Potential Neuroprotective Effects” (J Nat Prod, 2015)

Experiments:
[1] = Cytotoxicity against rat PC12 cells; type: cell-based; conditions: pc-12
[2] = biological target: T1, Amyloid-beta precursor protein (Homo sapiens, UniProt P05067); assay: Inhibition of amyloid beta (1 to 42 residues) (unknown origin) aggregation after 24 hrs by thioflavin T assay
How it was run: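 Aβ1−42 was dissolved in DMSO as a 1 mg/mL stock, then incubated at 20 μM with a range of sample concentrations for 24 h at 37 °C. Thioflavin T was added to 3 μM, and fluorescence was read 30 min later (ex 442 nm, em 485 nm). Aβ alone served as control. Run in triplicate; IC50 is the mean.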

[3] = biological target: T1, Amyloid-beta precursor protein; assay: Inhibition of amyloid beta (1 to 42 residues) (unknown origin) aggregation at 100 uM after 24 hrs by thioflavin T assay

T1 sequence (P05067 whole entry, the tested form may be a part): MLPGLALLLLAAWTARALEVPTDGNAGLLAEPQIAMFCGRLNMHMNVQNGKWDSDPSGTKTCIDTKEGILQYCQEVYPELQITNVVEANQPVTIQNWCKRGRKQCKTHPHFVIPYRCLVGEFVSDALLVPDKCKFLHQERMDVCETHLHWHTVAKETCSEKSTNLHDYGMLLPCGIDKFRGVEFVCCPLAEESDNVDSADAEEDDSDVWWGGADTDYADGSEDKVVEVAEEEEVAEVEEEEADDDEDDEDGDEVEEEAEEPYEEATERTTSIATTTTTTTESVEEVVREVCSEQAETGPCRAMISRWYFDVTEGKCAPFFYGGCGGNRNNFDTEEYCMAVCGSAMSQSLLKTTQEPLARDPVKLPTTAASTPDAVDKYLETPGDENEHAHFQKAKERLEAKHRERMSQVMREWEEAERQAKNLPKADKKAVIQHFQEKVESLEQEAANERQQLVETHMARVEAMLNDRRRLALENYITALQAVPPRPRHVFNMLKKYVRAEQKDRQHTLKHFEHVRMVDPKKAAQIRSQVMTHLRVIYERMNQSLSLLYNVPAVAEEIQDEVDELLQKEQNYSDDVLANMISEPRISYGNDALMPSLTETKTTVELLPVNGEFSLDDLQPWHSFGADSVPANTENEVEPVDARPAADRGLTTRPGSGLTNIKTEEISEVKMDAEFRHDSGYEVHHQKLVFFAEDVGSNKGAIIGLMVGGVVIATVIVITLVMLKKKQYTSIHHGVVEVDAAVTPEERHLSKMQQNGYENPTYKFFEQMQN

| Compound | Activity [1] | IC50 [2] | inhibition [3] |
| --- | --- | --- | --- |
| C[C@H]1CN2C[C@]34C[C@@]5(C(=O)Nc6c5ccc5c6C=CC(C)(C)O5)C(C)(C)[C@@H]3C[C@@]2(C1)C(=O)N4C | Toxic | 204 µM | 30% |
| C[C@@H]1C[C@@]23C[C@H]4C(C)(C)[C@@]5(C[C@]4(CN2C1=O)N(C)C3=O)C(=O)Nc1c5ccc2c1OC=CC(C)(C)O2 |  | > 300 µM |  |
| C[C@@H]1C[C@@]23C[C@H]4C(C)(C)[C@@]5(C[C@]4(CN2C1=O)N(C)C3=O)C(=O)Nc1c5ccc2c1C=CC(C)(C)O2 |  | > 300 µM |  |
| CN1C(=O)[C@@]23CCC(=O)N2C[C@@]12C[C@@]1(C(=O)Nc4c1ccc1c4C=CC(C)(C)O1)C(C)(C)[C@@H]2C3 |  | 187 µM | 30% |
| CC(=O)O[C@H]1CC(=O)OC(C)(C)[C@@H]2CC[C@]3(C)[C@H](CC=C(C)[C@@]34C[C@]3(OC(C)=C(C)C3=O)C(=O)O4)[C@@]12C |  | > 300 µM |  |
| CC1(C)C=Cc2cc(C(=O)O)ccc2O1 |  | > 300 µM |  |
| C[C@@H]1C[C@@]23C[C@H]4C(C)(C)[C@@]5(C[C@]4(CN2C1=O)NC3=O)C(=O)Nc1c5ccc2c1C=CC(C)(C)O2 |  | 244 µM | 30% |
| O=C(/C=C/c1ccc(O)c(O)c1)O[C@H](Cc1ccc(O)c(O)c1)C(=O)O [ROSMARINIC ACID] |  | 71.9 µM |  |
| CC1=CC[C@@H]2[C@@]3(C)C=CC(=O)OC(C)(C)[C@@H]3CC[C@@]2(C)[C@]12Cc1c(c(C)c(C)oc1=O)O2 |  | > 300 µM |  |
| CC1=CC[C@@H]2[C@@]3(C)[C@@H](O)CC(=O)OC(C)(C)[C@@H]3CC[C@@]2(C)[C@]12Cc1c(c(C)c(C)oc1=O)O2 |  | > 300 µM |  |
| C[C@H]1CN2C[C@]34C[C@@]5(C(=O)Nc6c5ccc5c6OC=CC(C)(C)O5)C(C)(C)[C@@H]3C[C@@]2(C1)C(=O)N4C |  | 269 µM | 30% |
| C[C@@H]1C[C@@]23C[C@H]4C(C)(C)[C@@]5(C[C@]4(CN2C1=O)NC3=O)C(=O)Nc1c5ccc2c1OC=CC(C)(C)O2 |  | > 300 µM |  |
